Source: PubChem (Sanford-Burnham Center for Chemical Genomics)
HKDC1 act: activators of human hexokinase HKDC1; Q2TB90; recombinant HKDC1, G6PDH/diaphorase resazurin fluorescence; active compounds read low; activity change, negative = activation, % at 20 µM; hit rate 0.056% among 340,000;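 active = activation of 40% or more at 20 µM, a change of -40% or lower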
Target sequence (Q2TB90 whole entry, looked up): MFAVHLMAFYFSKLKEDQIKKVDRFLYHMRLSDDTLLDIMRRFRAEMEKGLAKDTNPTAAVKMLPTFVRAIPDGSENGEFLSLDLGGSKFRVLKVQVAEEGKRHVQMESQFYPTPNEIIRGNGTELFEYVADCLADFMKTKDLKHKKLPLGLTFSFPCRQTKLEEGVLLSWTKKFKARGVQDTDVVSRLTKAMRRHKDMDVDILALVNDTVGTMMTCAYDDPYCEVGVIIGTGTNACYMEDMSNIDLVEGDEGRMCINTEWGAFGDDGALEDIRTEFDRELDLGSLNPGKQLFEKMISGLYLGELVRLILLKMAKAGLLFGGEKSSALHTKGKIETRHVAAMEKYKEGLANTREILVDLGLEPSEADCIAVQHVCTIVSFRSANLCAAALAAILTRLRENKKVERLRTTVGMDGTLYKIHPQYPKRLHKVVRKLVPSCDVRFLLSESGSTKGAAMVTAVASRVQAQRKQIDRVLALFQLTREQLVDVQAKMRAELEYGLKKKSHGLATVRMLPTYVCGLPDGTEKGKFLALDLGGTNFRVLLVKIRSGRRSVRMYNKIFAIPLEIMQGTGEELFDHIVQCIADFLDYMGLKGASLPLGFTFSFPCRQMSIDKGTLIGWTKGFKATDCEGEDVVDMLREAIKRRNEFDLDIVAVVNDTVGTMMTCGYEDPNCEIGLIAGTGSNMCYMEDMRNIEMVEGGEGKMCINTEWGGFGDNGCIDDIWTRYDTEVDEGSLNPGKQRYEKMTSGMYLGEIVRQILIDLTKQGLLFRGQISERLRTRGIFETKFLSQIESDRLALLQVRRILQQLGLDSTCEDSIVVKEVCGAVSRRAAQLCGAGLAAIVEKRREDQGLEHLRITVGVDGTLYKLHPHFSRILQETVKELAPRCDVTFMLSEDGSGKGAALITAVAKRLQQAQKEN
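Signal: coupled resazurin-to-resorufin fluorescence, Ex 525/Em 613 nm. Test system: in-house human HKDC1 enzyme, G6PDH and diaphorase coupling enzymes. Quantity: HKDC1 5 µg/mL. Timing: 90 min reaction at room temperature, dark.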
Large screens that a line does not name were inactive. The list is a sample of the results.

COC(=O)Cn1c2ccc(F)cc2c2nc(C)sc21	HKDC1 act -92
N=C1N(/N=C/c2ccccc2)C(=Nc2ccccc2)C(=S)N1c1ccccc1	HKDC1 act -49
NC(=O)C1CCN(C2=C(Cl)C(=O)c3ccccc3C2=O)CC1	none
CC1(C)CC[C@]2(C(=O)n3ccnc3)CC[C@]3(C)[C@H](C(=O)C=C4[C@@]5(C)C=C(C#N)C(=O)C(C)(C)[C@@H]5CC[C@]43C)[C@@H]2C1	none
Cc1ccc(S(=O)(=O)/N=C2\C=C(Nc3cccc(C(=O)O)c3)C(=O)c3ccccc32)cc1	none
O=C1C(Cl)=C(NCc2cccnc2)C(=O)c2ccccc21	HKDC1 act -45
O=C(O)c1ccc(S(=O)(=O)/N=C2\C=C(Nc3ccccc3F)C(=O)c3ccccc32)cc1	none
CC(=O)Nc1ccc(C2=NNC(=Nc3ccc(S(=O)(=O)N4CCOCC4)cc3)SC2)cc1	HKDC1 act -339
O=S(=O)(c1cccc(COc2ccc(Cl)cc2Cl)c1)N1CCOCC1	none
CCN(CC)c1ccc(NC(=O)c2ccccc2Br)cc1S(=O)(=O)Nc1ccccc1OC	HKDC1 act -43
C=CCNC(=S)N/N=C(\C)c1ccccn1	HKDC1 act -44
CCOc1ccc(CCNC(=O)c2ccc3c(=O)[nH]c4c(C(=O)NC(C)C)sc(=S)n4c3c2)cc1	none
COC(=O)c1ccccc1NC1=C/C(=N\S(=O)(=O)c2cccs2)c2ccccc2C1=O	none
O=C(OCC(=O)N1CCN(C(=O)c2ccco2)CC1)c1cc(-c2ccccc2)nc2ccccc12	none
Cc1ccc(C(=O)c2c(C)oc3c2C(=O)C(=O)c2ccccc2-3)cc1	none
CC1CCc2c(c3ccccc3n2C(=O)CCl)C1 (stereo not drawn)	none
CC1=C(SCc2ccccc2)C(=O)c2ccccc2C1=O	none
COC1=CC(=O)c2c(ccc3ncnc(N)c23)C1=O	none
COc1cc(SC#N)ccc1N=Cc1c(C)[nH]n(-c2ccc(Cl)cc2)c1=O	HKDC1 act -40.7
Cc1cc(C)n2nc(SCc3nnc(SCc4ccccc4Cl)s3)nc2n1	none
CCN(CC)c1ccc2c(c1)oc(=O)c1c(Cl)cc(=O)oc12	none
CN1CCN(C2=C(Cl)C(=O)C(c3cnc(N4CCCCC4)s3)=C(Cl)C2=O)CC1	none
CC(=O)C1=C(c2ccc(Br)cc2)C(=O)c2ccccc2C1=O	none
N#Cc1ccc(CSc2nnc(NC(=O)c3ccc4ncsc4c3)s2)cc1	none
NS(=O)(=O)c1ccc(N/N=C/c2ccc(O)c(O)c2O)c([N+](=O)[O-])c1	none
Cc1ccccc1C(=O)Nc1ccc2c(C#N)c3nc4ccccc4nc3n2c1	none
Cc1c(Cc2ccccc2)sc(NC(=O)Cc2ccccc2)c1C(N)=O	HKDC1 act -52.4
O=c1c2c3nc4ccccc4nc3n(-c3ccc4c(c3)OCCO4)c2ncn1C1CCCC1	none
Fc1ccc(F)c(C2=NNC(=Nc3ccccc3F)SC2)c1	HKDC1 act -143
C/C(=N\NC(=O)c1c(C)nc2ccccn12)c1ccc(O)cc1O	HKDC1 act -45
O=C1C(SCCO)=C(SCCO)C(=O)c2ccccc21	none
CC(C)(C)c1ccc(-c2csc(NNC3=NCCCCC3)n2)cc1	HKDC1 act -61
COC1=CC(=O)C(OC)=C(OC)C1=O	none
NC(=O)[C@H]1CC2(CC(c3cccc(NC(=O)[C@H]4CCC(=O)N4)c3)=NO2)CN1C(=O)c1ccccc1 (stereo partly drawn)	none
CC(=O)c1cc(O)c2ccccc2c1O	none
CC(=O)N1c2ccc(Cl)cc2C2C=CCC2C1c1cccc2ccccc12 (stereo not drawn)	none
CCCc1nc2oc3c(NCCOCCO)ncnc3c2c2c1COC(C)(C)C2	none
N=C1/C(=C/c2coc3ccccc3c2=O)C(=O)N=C2SC(c3ccco3)=NN12	none
O=C1C(=C(I)I)c2ccccc2-c2ccccc21	none
CCOC(=O)c1cc(-c2ccc(/C=C3/C(=O)N(c4ccc(C(=O)O)cc4)N=C3C)o2)ccc1Cl	none
CCc1ccc(S(=O)(=O)Nc2cc(SCC(=O)O)c(O)c3ccccc23)cc1	none
O=Cc1[nH]c2ccccc2c1N(C(=O)CCl)c1ccccc1	none
Cc1sc(-c2ccccn2)nc1OC(=O)c1ccc(F)cc1F	HKDC1 act -49.7
C[n+]1c(-c2ccccc2)cc2c(=Cc3ccc([N+](=O)[O-])cc3)c3ccccc3n21	none
C[n+]1c(-c2ccccc2)cc2c(=Cc3ccccc3)c3ccccc3n21	none
COc1cc(/C=C2\SC(=S)N(c3cccnc3)C2=O)ccc1O	none
COC(=O)c1ccc(NCc2c(O)ccc(O)c2Br)cc1Cl	none
COc1cccc(/C=N/Nc2ccc([N+](=O)[O-])cn2)c1O	none
Cc1ccc(-c2nc(NC(=O)CSc3cc(C)c4ccccc4n3)ns2)cc1	none
Nn1cnnc1N/N=C/c1cc(Br)cc(Br)c1O	HKDC1 act -52.2
COc1ccc2c(c1)CCc1c(C(=O)N3CCCc4ccccc43)noc1-2	none
Fc1ccc(N=C2NN=C(c3cc(F)ccc3F)CS2)cc1	HKDC1 act -218
CCc1ccc(S(=O)(=O)/N=C2\C=C(Nc3ccc(C(=O)O)cc3)C(=O)c3ccccc32)cc1	none
Cc1ccc(S(=O)(=O)/N=C2\C=C(Nc3cccc(C(=O)O)c3)C(=O)c3ccccc32)c(C)c1	none
CC(=O)c1ccc(NC(=O)c2ccc3nc(-c4ccco4)c(-c4ccco4)nc3c2)cc1	none
Cc1ccc(S(=O)(=O)N(C(=O)c2ccco2)c2cc3sc(=O)oc3c3ccccc23)cc1	none
O=c1cc(O)c2sc(Nc3ccc(F)c(Cl)c3)nc2[nH]1	none
Cn1c2ccccc2c(=O)c2c(=O)n(-c3ccc(F)cc3)c(-c3cccs3)nc21	none
CCCCCCCCCC(=O)NNC(=O)c1c(O)c2ccccc2n(CC)c1=O	HKDC1 act -40.8
COCc1cc(SC2CCCCC2)nc(C)n1	none
CCN1C/C(=C\c2cccc([N+](=O)[O-])c2)C(=O)/C(=C/c2cccc([N+](=O)[O-])c2)C1	none
O=C1C(Cl)=C(NCCc2ccccc2)C(=O)c2ccccc21	none
O=c1oc2cc(Oc3c([N+](=O)[O-])cc(C(F)(F)F)cc3[N+](=O)[O-])ccc2c2c1CCCC2	none
Nc1ccc(S(=O)(=O)c2cc(O)c3ccccc3c2O)cc1	none
Cc1ccc(N=C2C(=S)N(c3ccc(C)cc3)C(=N)N2/N=C/c2ccc(Cl)cc2)cc1	HKDC1 act -119.5
COC(=O)CCC(=O)OC1(C)C(=O)C2=CN(C3CCCC3)C(c3ccc(OC)cc3)=CC2=C(Br)C1=O (stereo not drawn)	none
COc1ccc(C2=NNC(=Nc3cc(S(=O)(=O)N(C)C)ccc3C)SC2)c(OC)c1	HKDC1 act -124.6
COC(=O)CCC(=O)OC1(C)C(=O)C2=CN(CC3CC3)C(c3ccc(OC)cc3)=CC2=C(Br)C1=O (stereo not drawn)	none
O=C1C(C2=C(O)c3ccccc3C2=O)=Nc2ccccc21	HKDC1 act -242
COC(=O)CCC(=O)OC1(C)C(=O)C2=CN(Cc3ccccc3)C(c3ccc(OC)cc3)=CC2=C(Br)C1=O (stereo not drawn)	none
NC1=C(Cl)C(=O)c2ccc(S(N)(=O)=O)cc2C1=O	HKDC1 act -133.9
CC(=O)Nc1ccc(C2=NNC(=Nc3cccc(S(=O)(=O)N(C)C)c3)SC2)cc1	HKDC1 act -284.2
CC1(C)C(=O)Nc2ccccc2N1C(=O)COC(=O)c1cc(Cl)cc(Cl)c1	HKDC1 act -41.3
Cc1ccc(S(=O)(=O)Nc2c(O)ccc3ccccc23)cc1	none
O=C(CSc1nnc(CCCN2C(=O)c3cccc4cccc(c34)C2=O)n1-c1ccccc1)N1CCCCC1	none
Cc1cccc(/C=C/C(=O)c2ccc([N+](=O)[O-])o2)c1	none
